Measured values: ChEMBL document CHEMBL3739420, “Benzoxazolone Carboxamides as Potent Acid Ceramidase Inhibitors: Synthesis and Structure-Activity Relationship (SAR) Studies” (J Med Chem, 2015)
Active and inactive are the calls of the source. No cut-off for these calls is given here.

What was measured:
[1] = Stability in 1 % DMSO containing phosphate-buffered solution assessed as half life at 10 uM at pH 7.4 under shaking by UPLC method; type: physicochemical; settings: for half-life at 10 µM: phosphate-buffered solution, pH 7.4; for t1/2: buffer, pH 7.4, 10 µM
How it was run: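 Compound incubated at 10 μM in PBS pH 7.4; half-life derived by fitting the decay profile.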

[2] = target: T1, Acid ceramidase (Homo sapiens, UniProt Q13510); experiment: Inhibition of recombinant human acid ceramidase expressed in HEK293 cells using N-[(1S,2R)-2-hydroxy-1-(hydroxymethyl)-4-(2-oxochromen-7-yl)-oxybutyl]dodecanamide substrate preincubated for 10 mins; type: cell-based
T1 sequence (Q13510 whole entry): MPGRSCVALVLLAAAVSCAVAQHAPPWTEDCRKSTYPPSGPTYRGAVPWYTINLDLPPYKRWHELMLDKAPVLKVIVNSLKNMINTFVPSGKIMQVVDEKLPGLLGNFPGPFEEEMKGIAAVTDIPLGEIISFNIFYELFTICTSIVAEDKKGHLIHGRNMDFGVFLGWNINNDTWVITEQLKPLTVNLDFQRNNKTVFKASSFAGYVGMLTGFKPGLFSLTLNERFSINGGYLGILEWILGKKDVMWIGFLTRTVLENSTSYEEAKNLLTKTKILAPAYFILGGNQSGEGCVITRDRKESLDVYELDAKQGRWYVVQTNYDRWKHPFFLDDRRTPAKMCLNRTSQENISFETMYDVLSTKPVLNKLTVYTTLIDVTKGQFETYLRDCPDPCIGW
How it was run: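 AC-enriched lysosomal lysate from HEK293 cells stably expressing human AC, preincubated 10 min with compound. Coumarin-linked dodecanamide substrate then added at 5 μM final and incubated 3 h at 37 °C. Reaction stopped with MeOH, then NaIO4 at pH 10.6 for 2 h at 37 °C in the dark; umbelliferone fluorescence read at 355/460 nm. IC50 from nonlinear regression; mean of ≥2 determinations.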

[3] = Chemical stability in AC assay buffer at 10 uM at pH 4.5 under shaking by UPLC method; type: physicochemical; settings: pH 4.5, 10 µM
[4] = tested on: Mus musculus; experiment: Inhibition of acid ceramidase in C57BL/6 mouse lung at 10 mg/kg, ip after 24 hrs by bicinchoninic acid based protein assay; type: functional, organism-based
How it was run: (§1)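 Male C57BL/6 mice dosed ip at 10 mg/kg in 15% PEG/15% Tween-80/70% saline; lung and cerebral cortex collected 30 min–24 h after dosing. Lysosomal extracts were prepared by sonication and differential centrifugation, then incubated at pH 4.5 with 50 μM C12-ceramide for 1 h at 37 °C. Lauric acid product measured by UPLC–MS with an internal standard; activity expressed as % of vehicle; n = 6.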

[5] = tested on: Mus musculus; experiment: Inhibition of acid ceramidase in C57BL/6 mouse lung assessed as decrease in sphingosine-1-phosphate level at 10 mg/kg, ip after 3 hrs by LC-MS method; type: functional, organism-based
[6] = tested on: Mus musculus; experiment: Inhibition of acid ceramidase in C57BL/6 mouse cerebral cortex assessed as changes in sphingolipid level at 10 mg/kg, ip by LC-MS method; type: functional, organism-based
[7] = tested on: Mus musculus; experiment: Inhibition of acid ceramidase in C57BL/6 mouse lung assessed as decrease in sphingosine level at 10 mg/kg, ip after 3 hrs by LC-MS method; type: functional, organism-based
[8] = tested on: Mus musculus; experiment: Inhibition of acid ceramidase in C57BL/6 mouse cerebral cortex at 10 mg/kg, ip after 24 hrs by bicinchoninic acid based protein assay; type: functional, organism-based; how it was run: as §1
[9] = tested on: Mus musculus; experiment: Inhibition of acid ceramidase in C57BL/6 mouse lung assessed as increase in dihydroceramide level at 10 mg/kg, ip upto 6 hrs by LC-MS method; type: functional, organism-based
[10] = tested on: Mus musculus; experiment: Inhibition of acid ceramidase in C57BL/6 mouse lung assessed as increase in ceramide level at 10 mg/kg, ip upto 6 hrs by LC-MS method; type: functional, organism-based
[11] = target: T2, Acid ceramidase (Homo sapiens) (UniProt Q13510); experiment: Inhibition of recombinant human acid ceramidase expressed in HEK293 cells at 5 uM using N-[(1S,2R)-2-hydroxy-1-(hydroxymethyl)-4-(2-oxochromen-7-yl)-oxybutyl]dodecanamide substrate preincubated for 10 mins; type: cell-based
T2 sequence (whole entry): T1 sequence (Q13510 whole entry)

| Structure (SMILES) | half-life at 10 µM [1] | IC50 ([2]; read-out: IC50) | also measured |
| --- | --- | --- | --- |
| O=C(NCCCCc1ccccc1)n1c(=O)oc2ccc(-c3ccc(F)cc3)cc21 | > 5 h |  |  |
| COc1ccc(-c2ccc3oc(=O)n(C(=O)NCCCCc4ccccc4)c3c2)cc1 | 2.93 h | 67 nM |  |
| O=C(c1ccc(Cl)cc1)c1ccc2c(c1)oc(=O)n2C(=O)NCCCCc1ccccc1 | 4.57 h |  | Stability [3]: Stable |
| O=C(NCCCCc1ccccc1)n1c(=O)oc2ccc(C(F)(F)F)cc21 |  | 18 nM |  |
| CN(CCNC(=O)n1c(=O)oc2ccccc21)Cc1ccccc1 |  |  | inhibition [11]: inactive |
| O=C(NCCCCc1ccccc1)n1c(=O)oc2ccccc21 |  |  | t1/2 [1]: 0.75 h |
| O=C(NCCCCc1ccccc1)n1c(=O)oc2ccc([N+](=O)[O-])cc21 |  |  | Stability [3]: Stable |
| O=C(NCCCCc1ccccc1)n1c(=O)oc2cc(Br)ccc21 |  |  | IC50 ([2]; hek293, read-out: IC50): 31 nM; t1/2 [1]: 0.4 h |
| O=C(NCCCCc1ccccc1)n1c(=O)oc2c(-c3ccccc3)cccc21 | > 5 h |  |  |
| O=C(NCCCCc1ccccc1)n1c(=O)oc2cc(-c3ccc(F)cc3)ccc21 | > 5 h |  |  |
| O=C(NCCCCc1ccccc1)n1c(=O)oc2cccc(Br)c21 |  |  | IC50 ([2]; hek293): ND(Unstable) |
| O=C(c1ccccc1)c1ccc2oc(=O)n(C(=O)NCCCCc3ccccc3)c2c1 |  | 24 nM |  |
| O=C(NCCCCc1ccccc1)n1c(=O)oc2cc(Cl)c(Cl)cc21 | 0.917 h |  |  |
| O=C(NCCCCc1ccccc1)n1c(=O)oc2cccc(-c3ccccc3)c21 | 0.117 h |  |  |
| O=C(NCCCCc1ccc([N+](=O)[O-])cc1)n1c(=O)oc2ccccc21 |  | 312 nM |  |
| COc1ccc(-c2ccc3c(c2)oc(=O)n3C(=O)NCCCCc2ccccc2)cc1 | 2.2 h |  |  |
| O=C(c1ccccc1)c1ccc2c(c1)oc(=O)n2C(=O)NCCCCc1ccccc1 | 1.63 h |  | Stability [3]: Stable |
| Cc1cccc2oc(=O)n(C(=O)NCCCCc3ccccc3)c12 |  |  | IC50 ([2]; hek293): ND(Unstable) |
| O=C(NCCCCc1cccs1)n1c(=O)oc2ccccc21 |  | 37 nM |  |
| O=C(NCCCCc1ccccc1)n1c(=O)oc2cc([N+](=O)[O-])ccc21 |  |  | Stability [3]: Stable |

More lines, main results first:

| half-life at 10 µM [1] | IC50 ([2]; read-out: IC50) | Structure (SMILES) | also measured |
| --- | --- | --- | --- |
| 0.967 h |  | O=C(NCCCCc1ccccc1)n1c(=O)oc2cc(Cl)ccc21 | inhibition [4]: Active; inhibition [5]: Active; Stability [3]: Stable; inhibition [6]: inactive; inhibition [7]: Active; inhibition [8]: Active; inhibition [9]: Active; inhibition [10]: Active |
| > 5 h |  | O=C(NCCCCc1ccccc1)n1c(=O)oc2cc(-c3ccccc3)ccc21 |  |
|  | 65 nM | O=C(NCCSCc1ccccc1)n1c(=O)oc2ccccc21 |  |
| 4.93 h | 42 nM | O=C(NCCCCc1ccccc1)n1c(=O)oc2ccc(-c3ccccc3)cc21 | Stability [3]: Stable |
|  | 12 nM | O=C(NCCCCc1ccccc1)n1c(=O)oc2ccc(F)cc21 |  |
|  | 25 nM | Cc1ccc(CCCCNC(=O)n2c(=O)oc3ccccc32)cc1 |  |
|  | 15 nM | O=C(NCCCCc1ccccc1)n1c(=O)oc2ccc(Cl)cc21 |  |
|  | 649 nM | O=C(NCCOCc1ccccc1)n1c(=O)oc2ccccc21 |  |
|  | 121 nM | O=C(NCCc1ccccc1)n1c(=O)oc2ccccc21 |  |
|  | 31 nM | O=C(NCCCCc1ccccc1)n1c(=O)oc2cc(F)ccc21 |  |
|  | 51 nM | O=C(NCCCCCCc1ccccc1)n1c(=O)oc2ccccc21 |  |
|  | 71 nM | O=C(NCCCCc1ccc2ccccc2c1)n1c(=O)oc2ccccc21 |  |
